Measurements taken from PMC5189718 (Journal of the American Chemical Society, 2016).
Several values for one entry are separate records, joined by “and”; a condition that tells them apart may be missing. Equal entries are not always repeated.

Assays:
hKOR [1] = target: T1, hKOR (Homo sapiens, UniProt P41145); experiment: G protein BRET functional assay at hKOR; format: cell-based; settings: for IC50: read-out: IC50 ± SEM (antagonist activity), inhibition of a reference agonist (U-50,488); for agonist activity: concentrations up to 100 µM
T1 sequence (P41145 whole entry, the tested form may be a part): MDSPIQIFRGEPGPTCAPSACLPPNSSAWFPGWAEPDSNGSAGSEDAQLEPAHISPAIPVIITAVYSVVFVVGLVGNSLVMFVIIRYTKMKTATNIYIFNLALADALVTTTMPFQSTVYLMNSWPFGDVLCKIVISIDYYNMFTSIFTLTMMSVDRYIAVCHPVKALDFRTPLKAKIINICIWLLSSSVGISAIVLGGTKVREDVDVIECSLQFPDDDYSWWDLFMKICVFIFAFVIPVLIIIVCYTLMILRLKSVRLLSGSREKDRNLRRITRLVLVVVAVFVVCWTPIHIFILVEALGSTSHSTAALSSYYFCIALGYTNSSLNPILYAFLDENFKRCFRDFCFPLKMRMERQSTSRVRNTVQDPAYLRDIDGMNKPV
Method in brief: (§1)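 HEK cells expressing the human receptor, co-transfected with Gα fused to an RLuc8 donor and Gγ fused to an mVenus acceptor. Receptor activation separates the G protein subunits, so the BRET signal falls. Agonist mode gives EC50 and Emax. Antagonist mode gives IC50 for inhibition of a reference agonist, and pA2 from Schild analysis. Values are mean ± SEM, n ≥ 3.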

[2] = target: human mu-opioid receptor (hMOR) (Homo sapiens, UniProt P35372); experiment: G protein BRET functional assay at hMOR; format: cell-based; settings: for maximal efficacy (Emax) relative to DAMGO: G protein BRET, agonist mode; for EC50: read-out: EC50 ± SEM (agonist activity), G protein BRET, HEK cells, mean ± SEM, n ≥ 3
Sequence of human mu-opioid receptor (hMOR) (P35372 whole entry): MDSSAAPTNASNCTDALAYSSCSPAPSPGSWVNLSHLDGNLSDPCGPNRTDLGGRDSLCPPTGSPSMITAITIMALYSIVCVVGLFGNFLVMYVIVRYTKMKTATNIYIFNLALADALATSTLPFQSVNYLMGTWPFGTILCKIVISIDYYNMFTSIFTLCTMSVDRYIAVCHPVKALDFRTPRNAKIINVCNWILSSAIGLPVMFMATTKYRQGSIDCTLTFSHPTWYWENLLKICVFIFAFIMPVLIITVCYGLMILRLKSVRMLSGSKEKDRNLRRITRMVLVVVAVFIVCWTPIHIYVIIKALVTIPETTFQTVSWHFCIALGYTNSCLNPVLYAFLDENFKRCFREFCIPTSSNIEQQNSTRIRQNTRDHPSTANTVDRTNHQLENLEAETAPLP

mouse MOR (mMOR) = mouse MOR (mMOR) (Mus musculus, UniProt P42866); experiment: G protein BRET functional assay at mouse MOR; format: cell-based
Sequence of mouse MOR (mMOR) (P42866 whole entry): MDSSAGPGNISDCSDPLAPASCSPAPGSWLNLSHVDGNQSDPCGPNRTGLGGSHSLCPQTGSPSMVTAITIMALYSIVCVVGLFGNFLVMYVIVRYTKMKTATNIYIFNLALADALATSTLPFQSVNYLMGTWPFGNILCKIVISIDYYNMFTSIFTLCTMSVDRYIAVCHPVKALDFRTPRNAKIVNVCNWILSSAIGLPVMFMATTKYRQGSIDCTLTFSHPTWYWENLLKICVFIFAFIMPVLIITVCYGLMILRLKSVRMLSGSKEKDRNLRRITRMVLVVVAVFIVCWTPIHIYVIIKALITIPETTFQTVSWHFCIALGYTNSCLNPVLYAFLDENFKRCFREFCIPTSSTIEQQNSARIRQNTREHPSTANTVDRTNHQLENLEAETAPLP

hMOR [3] = target: T2, hMOR (Homo sapiens, UniProt P35372); experiment: β-arrestin recruitment BRET assay at hMOR; format: cell-based; settings: β-arrestin-2 BRET, in the presence of GRK2
T2 sequence (P35372 whole entry): as the sequence (P35372 whole entry) above

hDOR [4] = target: T3, hDOR (Homo sapiens, UniProt P41143); experiment: G protein BRET functional assay at hDOR; format: cell-based; settings: for IC50: read-out: IC50 ± SEM (antagonist activity), inhibition of a reference agonist; for agonist activity: concentrations up to 100 µM
T3 sequence (P41143 whole entry): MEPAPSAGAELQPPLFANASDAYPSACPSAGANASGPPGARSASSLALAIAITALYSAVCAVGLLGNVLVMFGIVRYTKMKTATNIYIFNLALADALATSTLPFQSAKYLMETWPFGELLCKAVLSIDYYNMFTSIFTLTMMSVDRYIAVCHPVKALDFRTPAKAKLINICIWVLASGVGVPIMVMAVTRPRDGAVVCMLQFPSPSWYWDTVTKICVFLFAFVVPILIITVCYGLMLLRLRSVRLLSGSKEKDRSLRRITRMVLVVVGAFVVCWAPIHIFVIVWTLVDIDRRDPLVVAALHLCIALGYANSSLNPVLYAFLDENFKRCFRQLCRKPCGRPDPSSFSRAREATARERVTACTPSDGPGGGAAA
Method in brief: as §1

hDOR [5] = target: T3, hDOR; experiment: Radioligand binding at hDOR; settings: read-out: Ki ± SEM, n ≥ 3
rodent opioid receptors = experiment: G protein BRET functional assays using rodent opioid receptors; format: cell-based; settings: rodent receptors (mouse or rat)
hMOR [6] = target: T2, hMOR; experiment: Radioligand binding at hMOR; settings: read-out: Ki ± SEM, n ≥ 3
hKOR [7] = target: T1, hKOR; experiment: Radioligand binding at hKOR; settings: read-out: Ki ± SEM, n ≥ 3

| Molecule | IC50 (hDOR [4]) | Ki (hDOR [5]) | IC50 (hKOR [1]) | agonist or antagonist activity at rodent opioid receptors (rodent opioid receptors) | agonist activity (hDOR [4]) | agonist activity (hKOR [1]) | also measured |
| --- | --- | --- | --- | --- | --- | --- | --- |
| CCC1CN2CCc3c([nH]c4cccc(OC)c34)C2CC1C(=COC)C(=O)OC (single isomer, unassigned; (+)) [(+)-mitragynine] |  |  |  |  |  |  | Emax (hKOR [1]; G protein BRET, agonist mode): 31% |
| CC[C@@H]1CN2CCc3c([nH]c4cccc(O)c34)[C@@H]2C[C@@H]1/C(=C\OC)C(=O)OC [Compound 1] |  |  |  |  |  |  | maximal efficacy (Emax) relative to DAMGO [2]: 29%; EC50 [2]: 0.681 ± 0.379 µM |
| CO/C=C(/C(=O)OC)[C@@H]1CCN2CCc3c([nH]c4cccc(OC)c34)[C@@H]2C1 [Compound 3, desethylmitragynine] |  |  |  |  |  |  | maximal efficacy (Emax) relative to DAMGO [2]: 59%; EC50 [2]: 12 ± 7.6 µM |
| CC[C@@H]1CN2CC[C@@]3(O)C(=Nc4cccc(OC)c43)[C@@H]2C[C@@H]1/C(=C\OC)C(=O)OC [Compound 7-OH, 7-hydroxymitragynine] | > 10 µM | 0.219 ± 0.041 µM | 7.9 µM |  |  |  | agonist activity at mMOR (mouse MOR (mMOR)): retains its agonist activity; β-arrestin recruitment (hMOR [3]): no measurable β-arrestin binding; pA2 (Schild analysis) (hKOR [1]; competitive antagonism): 490 ± 131 nM; pA2 determined from Schild analysis (hKOR [1]; competitive antagonism): 0.49 µM |
| C=C[C@H]1CN2CCc3c([nH]c4cccc(OC)c34)[C@@H]2C[C@@H]1/C(=C\OC)C(=O)OC [paynantheine] |  | > 10 µM |  | no notable agonist or antagonist activity | no measurable agonist activity | no measurable agonist activity | Ki (hMOR [6]): 0.41 ± 0.152 µM; agonist activity ([2]; concentrations up to 100 µM): no measurable agonist activity; IC50 ([2]; read-out: IC50 ± SEM (antagonist activity), inhibition of a reference agonist, n ≥ 3): 2.2 µM |
| CC[C@@H]1CN2CCc3c([nH]c4cccc(OC)c34)[C@H]2C[C@@H]1/C(=C\OC)C(=O)OC [speciociliatine] | > 10 µM | > 10 µM | > 10 µM | no notable agonist or antagonist activity | no measurable agonist activity | no measurable agonist activity |  |
| CC[C@H]1CN2CCc3c([nH]c4cccc(OC)c34)[C@@H]2C[C@@H]1/C(=C\OC)C(=O)OC [speciogynine] | > 10 µM | > 10 µM | > 10 µM | no notable agonist or antagonist activity | no measurable agonist activity | no measurable agonist activity |  |
| mitragynine | > 10 µM | > 10 µM | 8.5 µM | no agonist activity |  |  | antagonist activity at hDOR (hDOR [4]): very low potency; Ki (hKOR [7]): 0.772 ± 0.207 µM; pA2 determined from Schild analysis (hKOR [1]; competitive antagonism): 1.4 ± 0.40 µM and 1.4 µM |
